From ChEMBL document CHEMBL1157615, “N-methyl phenylalanine-rich peptides as highly versatile blood-brain barrier shuttles” (J Med Chem, 2010)
Numbered stars: 1 amine (or outer) side, 2 acyl side, 3 side chain; on linkers, the order of the positions; unused ones are H or OH. Square brackets hold non-standard residues; d marks the D form. Peptide text beside a SMILES is read from it. * marks the point of attachment. ξ: configuration not given here. 2Nal = N[C@@H](Cc1ccc2ccccc2c1)C(=O)O; NMeF = CN[C@@H](Cc1ccccc1)C(=O)O; ξNip = O=C(C1CCCN([*:1])C1)[*:2]; X1 = NCC(=O)CCC(=O)*; GABA = NCCCC(=O)O

Key:
[1] = Effective permeability across artificial membrane at 200 uM by PAMPA using HPLC/MS method; type: ADME; settings: read-out: permeability
Method in brief: (§1)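 PAMPA with porcine polar brain lipid extract (20 mg/mL in dodecane) on the filter; 200 μM compound in water with 20% 1-propanol cosolvent in donor, water in acceptor; 4 h at room temperature, saturated humidity, orbital shaking 100 rpm. Donor and acceptor quantified by HPLC-MS against external calibration curves. Pe and % transport from acceptor versus initial donor concentration; retention from mass balance.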

[2] = Permeability across artificial membrane assessed as compound transport at 200 uM after 4 hrs by PAMPA using HPLC/MS method; type: ADME; method in brief: as §1
[3] = Permeability across artificial membrane assessed as membrane retention at 200 uM by PAMPA using HPLC/MS method; type: ADME; method in brief: as §1
[4] = Apparent permeability in BBMEC; type: ADME, Bos taurus; settings: cattle
[5] = Apparent permeability in BBMEC assessed as membrane retention; type: ADME, cell membranes, Bos taurus; settings: cattle
[6] = Apparent permeability in BBMEC assessed as compound transport after 2 hrs; type: ADME, Bos taurus; settings: cattle

SMILES: CN(C(=O)CCCN)[C@@H](Cc1ccccc1)C(=O)N(C)[C@@H](Cc1ccccc1)C(=O)N(C)[C@@H](Cc1ccccc1)C(=O)N(C)[C@@H](Cc1ccccc1)C(N)=O (H-[GABA][NMeF][NMeF][NMeF][NMeF]-NH2)
- Papp at 200 µM [1]: 0.4 ×10⁻⁶ cm/s
- Activity [2]: 0.8%
- Activity [3]: < 1%

SMILES: CN(C(=O)[C@H](Cc1ccc2ccccc2c1)NC(=O)C1CCCNC1)[C@@H](Cc1ccccc1)C(=O)N(C)[C@@H](Cc1ccccc1)C(=O)N(C)[C@@H](Cc1ccccc1)C(N)=O (some centres undefined) (ξNip-[2Nal][NMeF][NMeF][NMeF]-NH2)
- Papp [4]: 3.5 ×10⁻⁶ cm/s
- Activity [5]: 83.8%
- Activity [6]: 4.1%
- Papp at 200 µM [1]: 1.1 ×10⁻⁶ cm/s
- Activity [2]: 2.4%
- Activity [3]: 23.6%

SMILES: NCC(=O)CCC(=O)O [AMINOLEVULINIC ACID]
- Activity [2]: 0%
- Activity [3]: 23%

SMILES: NCCCC(=O)O [GAMMA-AMINOBUTYRIC ACID]
- Activity [2]: 0%
- Activity [3]: 5.4%

SMILES: CC(=O)N1CCC[C@H]1C(=O)N1CCC[C@H]1C(=O)N1CCC[C@H]1C(=O)N1CCC[C@H]1C(=O)N1CCC[C@H]1C(=O)N1CCC[C@H]1C(=O)N1CCC[C@H]1C(=O)N1CCC[C@H]1C(N)=O (Ac-PPPPPPPP-NH2)
- Activity [2]: 0%
- Activity [3]: 0%

SMILES: CC(=O)N1CCC[C@H]1C(=O)N1CCC[C@H]1C(=O)N1CCC[C@H]1C(=O)N1CCC[C@H]1C(=O)N1CCC[C@H]1C(=O)N1CCC[C@H]1C(N)=O (Ac-PPPPPP-NH2)
- Activity [2]: 0%
- Activity [3]: 0%

SMILES: NC(=O)N1c2ccccc2C=Cc2ccccc21 [CARBAMAZEPINE]
- Papp [4]: 16.5 ×10⁻⁶ cm/s
- Activity [5]: 67.5%
- Activity [6]: 20%
- Papp at 200 µM [1]: 11.5 ×10⁻⁶ cm/s
- Activity [2]: 19.3%
- Activity [3]: < 1%

SMILES: Cn1c(=O)c2c(ncn2C)n(C)c1=O [CAFFEINE]
- Papp [4]: 16.1 ×10⁻⁶ cm/s
- Activity [5]: 67.4%
- Activity [6]: 20.6%

SMILES: CC(=O)N1CCC[C@H]1C(=O)N1CCC[C@H]1C(=O)N1CCC[C@H]1C(=O)N1CCC[C@H]1C(=O)N1CCC[C@H]1C(=O)N1CCC[C@H]1C(=O)N1CCC[C@H]1C(=O)N1CCC[C@H]1C(=O)N1CCC[C@H]1C(=O)N1CCC[C@H]1C(N)=O (Ac-PPPPPPPPPP-NH2)
- Activity [2]: 0%
- Activity [3]: 0%

SMILES: CN(C(=O)[C@H](Cc1ccc2ccccc2c1)NC(=O)CCCN)[C@@H](Cc1ccccc1)C(=O)N(C)[C@@H](Cc1ccccc1)C(=O)N(C)[C@@H](Cc1ccccc1)C(N)=O (H-[GABA][2Nal][NMeF][NMeF][NMeF]-NH2)
- Papp at 200 µM [1]: 0.2 ×10⁻⁶ cm/s
- Activity [2]: 0.4%
- Activity [3]: 18.4%

SMILES: CN(C(=O)C1CCCNC1)[C@@H](Cc1ccccc1)C(=O)N(C)[C@@H](Cc1ccccc1)C(=O)N(C)[C@@H](Cc1ccccc1)C(=O)N(C)[C@@H](Cc1ccccc1)C(N)=O (some centres undefined) (ξNip-[NMeF][NMeF][NMeF][NMeF]-NH2)
- Papp [4]: 6.6 ×10⁻⁶ cm/s
- Activity [5]: 74%
- Activity [6]: 7.9%
- Papp at 200 µM [1]: 1.4 ×10⁻⁶ cm/s
- Activity [2]: 2.8%
- Activity [3]: 4.6%

SMILES: CC(C)NCC(O)COc1cccc2ccccc12 (centres undefined) [PROPRANOLOL]
- Papp [4]: 16.9 ×10⁻⁶ cm/s
- Activity [5]: 63%
- Activity [6]: 21.2%
- Activity [2]: 13.9%
- Activity [3]: 17.2%

SMILES: CC(=O)N1CCC[C@H]1C(=O)N1CCC[C@H]1C(=O)N1CCC[C@H]1C(=O)N1CCC[C@H]1C(N)=O (Ac-PPPP-NH2)
- Activity [2]: 0%
- Activity [3]: 0%

SMILES: O=C(O)C1CCCNC1 (centres undefined) [NIPECOTIC ACID]
- Activity [2]: 0%
- Activity [3]: 52.6%

SMILES: CN(C(=O)CCC(=O)CN)[C@@H](Cc1ccccc1)C(=O)N(C)[C@@H](Cc1ccccc1)C(=O)N(C)[C@@H](Cc1ccccc1)C(=O)N(C)[C@@H](Cc1ccccc1)C(N)=O (X1-[NMeF][NMeF][NMeF][NMeF]-NH2)
- Papp [4]: 15 ×10⁻⁶ cm/s
- Activity [5]: 50.7%
- Activity [6]: 17.8%
- Papp at 200 µM [1]: 1 ×10⁻⁶ cm/s
- Activity [2]: 2.1%
- Activity [3]: 14.5%

SMILES: CC(=O)N1CCC[C@H]1C(=O)N1CCC[C@H]1C(N)=O (Ac-Pro-Pro-NH2)
- Activity [2]: 0%
- Activity [3]: 0%
